# Source: ChEMBL document CHEMBL1926569, “Novel (E)-1-(4-methyl-2-(alkylamino)thiazol-5-yl)-3-arylprop-2-en-1-ones as potent antimicrobial agents” (2011)
# Legend:
# Salmonella typhimurium [1] = experiment: Antibacterial activity against Salmonella Typhimurium ATCC 13311 incubated for 24 hrs followed by serial sub-cultivation for 24 hrs by microdilution; type: functional, Salmonella enterica subsp. enterica serovar Typhimurium; details: Salmonella enterica, ATCC 13311, 24 h
# Outline: (§1)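 MBC: after the 24 h LB broth microdilution (1.0 × 10⁴ CFU per well, 160 rpm), wells were serially sub-cultured into fresh broth plates and incubated a further 24 h. MBC is the lowest concentration with no visible growth, taken as 99.5% killing of the original inoculum. Duplicate, repeated three times.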
# Aspergillus ochraceus [2] = experiment: Antifungal activity against Aspergillus ochraceus after 72 hrs by serial dilution technique
# Penicillium ochrochloron [3] = experiment: Ratio of ketoconazole to compound for Penicillium ochrochloron ATCC 9112; type: functional
# Aspergillus ochraceus [4] = experiment: Ratio of ketoconazole to compound for Aspergillus ochraceus ATCC 12066; type: functional
# Aspergillus fumigatus [5] = experiment: Ratio of ketoconazole to compound for Aspergillus fumigatus isolated from human; type: functional
# Listeria monocytogenes [6] = experiment: Antibacterial activity against Listeria monocytogenes NCTC 7973 after 24 hrs by microdilution method; type: functional; details: NCTC 7973, 24 h
# Outline: (§2)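 Broth microdilution in 96-well plates. Bacterial suspensions were adjusted in sterile saline to 1.0 × 10⁵ CFU/ml, prepared daily and kept at 4 °C. Compound was added to LB broth with 1.0 × 10⁴ CFU per well and shaken at 160 rpm for 24 h at […] (so in the source). MIC is the lowest concentration with no visible growth under a binocular microscope. OD655 was also read. Duplicate, repeated three times.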
# Micrococcus flavus [7] = experiment: Antibacterial activity against Micrococcus flavus ATCC 10240 incubated for 24 hrs followed by serial sub-cultivation for 24 hrs by microdilution; type: functional; details: ATCC 10240, 24 h; outline: as §1
# Pseudomonas aeruginosa [8] = experiment: Antibacterial activity against Pseudomonas aeruginosa ATCC 27853 incubated for 24 hrs followed by serial sub-cultivation for 24 hrs by microdilution; type: functional; details: ATCC 27853, 24 h; outline: as §1
# Aspergillus flavus [9] = experiment: Antifungal activity against Aspergillus flavus ATCC 9643 incubated for 72 hrs followed by serial sub-cultivation for 72 hrs by serial dilution technique; type: functional; details: ATCC 9643, 72 h
# Outline: (§3)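 MFC: material from 72 h malt broth microdilution wells was serially sub-cultured into fresh broth plates and incubated a further 72 h at 28 °C. Fungicidal concentration is taken from growth after sub-culture. Duplicate, repeated three times.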
# Pseudomonas aeruginosa [10] = experiment: Antibacterial activity against Pseudomonas aeruginosa ATCC 27853 after 24 hrs by microdilution method; type: functional; details: ATCC 27853, 24 h; outline: as §2
# Aspergillus ochraceus [11] = experiment: Antifungal activity against Aspergillus ochraceus ATCC 12066 after 72 hrs by serial dilution technique; type: functional; details: ATCC 12066, 72 h
# Outline: (§4)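 Modified microdilution in 96-well plates. Fungi were kept on malt agar at 4 °C. Spores were washed off in sterile 0.85% saline with 0.1% Tween 80. Compounds were dissolved at 1 mg/ml in 5% DMSO with 0.1% Tween 80 and added to malt broth with inoculum. Plates were shaken at 160 rpm for 72 h at 28 °C. Duplicate, repeated three times.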
# Aspergillus ochraceus [12] = experiment: Antifungal activity against Aspergillus ochraceus ATCC 12066 incubated for 72 hrs followed by serial sub-cultivation for 72 hrs by serial dilution technique; type: functional; details: ATCC 12066, 72 h; outline: as §3
# Enterococcus faecalis [13] = experiment: Antibacterial activity against Enterococcus faecalis isolated from human incubated for 24 hrs followed by serial sub-cultivation for 24 hrs by microdilution; type: functional; outline: as §1
# Pseudomonas aeruginosa [14] = experiment: Ratio of ampicillin MIC to compound MIC for Pseudomonas aeruginosa ATCC 27853; type: functional
# Talaromyces funiculosus [15] = experiment: Antifungal activity against Penicillium funiculosum ATCC 36839 after 72 hrs by serial dilution technique; type: functional; details: ATCC 36839, 72 h; outline: as §4
# Escherichia coli [16] = experiment: Antibacterial activity against Escherichia coli ATCC 35210 after 24 hrs by microdilution method; type: functional; details: ATCC 35210, 24 h; outline: as §2
# Escherichia coli [17] = experiment: Antibacterial activity against Escherichia coli ATCC 35210 incubated for 24 hrs followed by serial sub-cultivation for 24 hrs by microdilution; type: functional; details: ATCC 35210, 24 h; outline: as §1
# Listeria monocytogenes [18] = experiment: Antibacterial activity against Listeria monocytogenes NCTC 7973 incubated for 24 hrs followed by serial sub-cultivation for 24 hrs by microdilution; type: functional; details: NCTC 7973, 24 h; outline: as §1
# Candida albicans [19] = experiment: Antifungal activity against Candida albicans isolated from human incubated for 72 hrs followed by serial sub-cultivation for 72 hrs by serial dilution technique; type: functional; outline: as §3
# Aspergillus flavus [20] = experiment: Antifungal activity against Aspergillus flavus ATCC 9643 after 72 hrs by serial dilution technique; type: functional; details: ATCC 9643, 72 h; outline: as §4
# Staphylococcus aureus [21] = experiment: Antibacterial activity against Staphylococcus aureus ATCC 6538 after 24 hrs by microdilution method; type: functional; details: ATCC 6538, 24 h; outline: as §2
# Candida albicans [22] = experiment: Ratio of bifonazole to compound for Candida albicans isolated from human; type: functional
# Candida albicans [23] = experiment: Antifungal activity against Candida albicans isolated from human after 72 hrs by serial dilution technique; type: functional; outline: as §4
# Penicillium ochrochloron [24] = experiment: Ratio of bifonazole to compound for Penicillium ochrochloron ATCC 9112; type: functional
# Salmonella typhimurium [25] = experiment: Antibacterial activity against Salmonella Typhimurium ATCC 13311 after 24 hrs by microdilution method; type: functional, Salmonella enterica subsp. enterica serovar Typhimurium; details: Salmonella enterica, ATCC 13311, 24 h; outline: as §2
# Trichoderma viride [26] = experiment: Ratio of bifonazole to compound for Trichoderma viride IAM 5061; type: functional
# Aspergillus ochraceus [27] = experiment: Ratio of bifonazole to compound for Aspergillus ochraceus ATCC 12066; type: functional
# Bacillus cereus [28] = experiment: Antibacterial activity against clinical isolate of Bacillus cereus incubated for 24 hrs followed by serial sub-cultivation for 24 hrs by microdilution; type: functional; outline: as §1
# Enterococcus faecalis [29] = experiment: Antibacterial activity against Enterococcus faecalis isolated from human after 24 hrs by microdilution method; type: functional; outline: as §2
# Talaromyces funiculosus [30] = experiment: Ratio of bifonazole to compound for Penicillium funiculosum ATCC 36839; type: functional
# Aspergillus niger [31] = experiment: Antifungal activity against Aspergillus niger ATCC 6275 after 72 hrs by serial dilution technique; type: functional; details: ATCC 6275, 72 h; outline: as §4
# Aspergillus niger [32] = experiment: Antifungal activity against Aspergillus niger ATCC 6275 incubated for 72 hrs followed by serial sub-cultivation for 72 hrs by serial dilution technique; type: functional; details: ATCC 6275, 72 h; outline: as §3
# Trichoderma viride [33] = experiment: Antifungal activity against Trichoderma viride IAM 5061 after 72 hrs by serial dilution technique; type: functional; details: IAM 5061, 72 h; outline: as §4
# Penicillium ochrochloron [34] = experiment: Antifungal activity against Penicillium ochrochloron ATCC 9112 after 72 hrs by serial dilution technique; type: functional; details: ATCC 9112, 72 h; outline: as §4
# Penicillium ochrochloron [35] = experiment: Antifungal activity against Penicillium ochrochloron ATCC 9112 incubated for 72 hrs followed by serial sub-cultivation for 72 hrs by serial dilution technique; type: functional; details: ATCC 9112, 72 h; outline: as §3
# Aspergillus fumigatus [36] = experiment: Antifungal activity against Aspergillus fumigatus isolated from human incubated for 72 hrs followed by serial sub-cultivation for 72 hrs by serial dilution technique; type: functional; outline: as §3
# Staphylococcus aureus [37] = experiment: Antibacterial activity against Staphylococcus aureus ATCC 6538 incubated for 24 hrs followed by serial sub-cultivation for 24 hrs by microdilution method; type: functional; details: ATCC 6538, 24 h; outline: as §1
# Candida albicans [38] = experiment: Ratio of ketoconazole to compound for Candida albicans isolated from human; type: functional
# Trichoderma viride [39] = experiment: Antifungal activity against Trichoderma viride IAM 5061 incubated for 72 hrs followed by serial sub-cultivation for 72 hrs by serial dilution technique; type: functional; details: IAM 5061, 72 h; outline: as §3
# Micrococcus flavus [40] = experiment: Antibacterial activity against Micrococcus flavus ATCC 10240 after 24 hrs by microdilution method; type: functional; details: ATCC 10240, 24 h; outline: as §2
# Talaromyces funiculosus [41] = experiment: Antifungal activity against Penicillium funiculosum ATCC 36839 incubated for 72 hrs followed by serial sub-cultivation for 72 hrs by serial dilution technique; type: functional; details: ATCC 36839, 72 h; outline: as §3
# Aspergillus niger [42] = experiment: Ratio of bifonazole to compound for Aspergillus niger ATCC 6275; type: functional
# Bacillus cereus [43] = experiment: Antibacterial activity against clinical isolate of Bacillus cereus after 24 hrs by microdilution method; type: functional; outline: as §2
compound,measurement,setting,value
CNc1nc(C)c(C(=O)/C=C/c2cccc(F)c2)s1,MBC,Salmonella typhimurium [1],90.6 µM
same,MIC,Aspergillus ochraceus [2],36.2 µM
same,Ratio,Penicillium ochrochloron [3],10
same,Ratio,Aspergillus ochraceus [4],10
same,Ratio,Aspergillus fumigatus [5],10
same,MIC,Listeria monocytogenes [6],90.6 µM
same,MBC,Micrococcus flavus [7],72.5 µM
same,MBC,Pseudomonas aeruginosa [8],72.5 µM
same,MFC,Aspergillus flavus [9],90.6 µM
same,MIC,Pseudomonas aeruginosa [10],54.3 µM
same,MIC,Aspergillus ochraceus [11],36.2 µM
same,MFC,Aspergillus ochraceus [12],72.5 µM
same,MBC,Enterococcus faecalis [13],72.5 µM
same,Ratio,Pseudomonas aeruginosa [14],10
same,MIC,Talaromyces funiculosus [15],36.2 µM
same,MIC,Escherichia coli [16],54.3 µM
same,MBC,Escherichia coli [17],72.5 µM
same,MBC,Listeria monocytogenes [18],90.6 µM
same,MFC,Candida albicans [19],72.5 µM
same,MIC,Aspergillus flavus [20],36.2 µM
same,MIC,Staphylococcus aureus [21],72.5 µM
same,Ratio,Candida albicans [22],10
same,MIC,Candida albicans [23],51.3 µM
same,Ratio,Penicillium ochrochloron [24],10
same,MIC,Salmonella typhimurium [25],72.5 µM
same,Ratio,Trichoderma viride [26],10
same,Ratio,Aspergillus ochraceus [27],10
same,MBC,Bacillus cereus [28],90.6 µM
same,MIC,Enterococcus faecalis [29],54.3 µM
same,Ratio,Talaromyces funiculosus [30],10
same,MIC,Aspergillus niger [31],54.3 µM
same,MFC,Aspergillus niger [32],72.5 µM
same,MIC,Trichoderma viride [33],36.2 µM
same,MIC,Penicillium ochrochloron [34],36.2 µM
same,MFC,Penicillium ochrochloron [35],72.5 µM
same,MFC,Aspergillus fumigatus [36],72.5 µM
same,MBC,Staphylococcus aureus [37],90.6 µM
same,Ratio,Candida albicans [38],10
same,MFC,Trichoderma viride [39],72.5 µM
same,MIC,Micrococcus flavus [40],18.1 µM
same,MFC,Talaromyces funiculosus [41],72.5 µM
same,Ratio,Aspergillus niger [42],10
same,MIC,Bacillus cereus [43],72.5 µM
